Measurements reported in PMC8583780 (ChemMedChem, 2020).
Entries after “also recorded” stand apart in the source; their conditions may differ.

Legend:
[1] = human Phase 1, even at the highest doses; cited from earlier work
[2] = five Phase 1 study arms, including aged subjects; cited from earlier work
human calpain-1 = target: T1, human calpain-1 (Homo sapiens, UniProt P07384); experiment: Calpain-1 inhibition assay; assay type: biochemical; details: for Calpain-1 % Inhibition at 1 μM: 1 μM compound, three replicates, errors estimated <10%; for inhibition at 1 µM: read-out: Calpain-1 % Inhibition at 1 μM
T1 sequence (P07384 1-714): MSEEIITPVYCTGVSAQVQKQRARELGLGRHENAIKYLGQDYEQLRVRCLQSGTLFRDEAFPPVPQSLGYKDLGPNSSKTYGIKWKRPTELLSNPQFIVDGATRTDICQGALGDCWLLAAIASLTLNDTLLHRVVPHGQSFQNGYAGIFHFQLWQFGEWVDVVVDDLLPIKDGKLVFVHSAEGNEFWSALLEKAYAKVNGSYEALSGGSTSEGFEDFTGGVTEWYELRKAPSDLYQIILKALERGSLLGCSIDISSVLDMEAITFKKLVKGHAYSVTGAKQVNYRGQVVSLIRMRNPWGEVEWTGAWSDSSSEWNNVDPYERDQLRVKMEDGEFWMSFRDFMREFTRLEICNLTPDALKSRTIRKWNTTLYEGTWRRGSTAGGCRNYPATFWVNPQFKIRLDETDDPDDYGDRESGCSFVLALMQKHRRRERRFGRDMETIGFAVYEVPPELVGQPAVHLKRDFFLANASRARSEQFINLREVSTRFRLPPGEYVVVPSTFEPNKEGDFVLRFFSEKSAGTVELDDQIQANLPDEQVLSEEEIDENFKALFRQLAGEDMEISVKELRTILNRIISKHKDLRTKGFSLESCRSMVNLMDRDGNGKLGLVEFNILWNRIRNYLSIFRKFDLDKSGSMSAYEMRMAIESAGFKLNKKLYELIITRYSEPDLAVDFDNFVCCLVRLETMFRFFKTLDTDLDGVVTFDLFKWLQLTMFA
T1 sequence (P04632 1-268 partner): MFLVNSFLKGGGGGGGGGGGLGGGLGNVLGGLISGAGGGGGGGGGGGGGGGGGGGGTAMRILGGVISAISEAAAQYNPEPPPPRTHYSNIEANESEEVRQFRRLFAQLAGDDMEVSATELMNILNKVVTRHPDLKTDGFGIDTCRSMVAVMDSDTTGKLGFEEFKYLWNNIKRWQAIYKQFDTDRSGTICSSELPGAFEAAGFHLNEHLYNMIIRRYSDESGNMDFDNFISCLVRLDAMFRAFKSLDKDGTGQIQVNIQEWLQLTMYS

papain = target: T2, papain (Carica papaya, UniProt P00784); experiment: Papain inhibition assay; assay type: biochemical; details: for Papain % Inhibition at 1 μM: 1 μM compound, three replicates; for inhibition at 1 µM: read-out: Papain % Inhibition at 1 μM
T2 sequence (P00784 134-345): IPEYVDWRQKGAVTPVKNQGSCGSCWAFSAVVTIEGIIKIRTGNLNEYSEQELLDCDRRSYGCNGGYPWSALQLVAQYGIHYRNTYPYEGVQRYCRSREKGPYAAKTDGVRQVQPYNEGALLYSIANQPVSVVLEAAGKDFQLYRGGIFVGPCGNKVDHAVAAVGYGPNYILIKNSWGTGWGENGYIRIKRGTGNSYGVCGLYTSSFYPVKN

human cathepsin B = human cathepsin B (Homo sapiens, UniProt P07858); experiment: Cathepsin B inhibition assay; assay type: biochemical; details: for CatB % Inhibition at 1 μM: 1 μM compound, three replicates; for inhibition at 1 µM: read-out: CatB % Inhibition at 1 μM
human cathepsin K = target: T3, human cathepsin K (Homo sapiens, UniProt P43235); experiment: Cathepsin K inhibition assay; assay type: biochemical; details: for CatK % Inhibition at 1 μM: 1 μM compound, three replicates; for inhibition at 1 µM: read-out: CatK % Inhibition at 1 μM
T3 sequence (P43235 115-329): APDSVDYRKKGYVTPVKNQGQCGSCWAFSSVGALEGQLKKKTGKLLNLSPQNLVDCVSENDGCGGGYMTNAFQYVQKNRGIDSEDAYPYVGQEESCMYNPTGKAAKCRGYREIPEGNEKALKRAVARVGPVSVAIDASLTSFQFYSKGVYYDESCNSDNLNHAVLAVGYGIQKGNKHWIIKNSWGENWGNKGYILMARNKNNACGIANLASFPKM

[3] = tested on: scopolamine-induced cognitive deficit in mice; experiment: Step-through passive avoidance; assay type: in vivo; details: scopolamine 1 mg/kg, drug 10 mg/kg i.p.
Summary of the method: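 Mice receive scopolamine 1 mg/kg in saline by i.p. injection 30 min before training, then test compound (10 mg/kg) or vehicle 20 min before training. During training, entry into the dark compartment delivers an electric shock. The read-out is the latency to enter the dark compartment.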

Row | Structure (SMILES) | Calpain-1 % Inhibition at 1 μM (human calpain-1) | Papain % Inhibition at 1 μM (papain) | CatB % Inhibition at 1 μM (human cathepsin B) | CatK % Inhibition at 1 μM (human cathepsin K) | inhibition at 1 µM (human calpain-1) | further results
1 | O=C(NC1CC1)C(=O)C(Cc1ccccc1)NC(=O)[C@H]1CCC(=O)N1Cc1ccccc1 (stereo partly shown) [ABT-957, alicapistat] | – | – | – | – | – | Measured CSF concentrations [1]: 9 to 21 nM; Treatment-associated adverse events [2]: no treatment-associated adverse events were identified
2 | CCC(NC(=O)[C@H](CC(C)C)NC(=O)OCc1ccccc1)C(=O)C(=O)NCCCN1CCOCC1 (stereo partly shown) [AK-295] | 100% | 18.7% | 18.0% | 100% | – | Cathepsin K inhibition in words (human cathepsin K): potent inhibitor of cathepsin K
3 | CCCNC(=O)[C@H]1O[C@@H]1C(=O)N[C@H](C(=O)N1CCC[C@H]1C(=O)O)[C@@H](C)CC [CA-074] | 4.72% | 16.8% | 100% | 70.5% | – | –
4 | O=C(NCc1ccc(F)cc1)C(=O)[C@H](Cc1ccccc1)NC(=O)[C@H]1CCC(=O)N1Cc1ccccc1 [Compound 1c, (R)-1-benzyl-N-((S)-4-((4-fluorobenzyl)amino)-3,4-dioxo-1-phenylbutan-2-yl)-5-oxopyrrolidine-2-carboxamide] | – | – | – | – | 98.1% | IC50 (human calpain-1): 78 ± 10 nM; inhibition at 1 µM (papain): 15.2%; inhibition at 1 µM (human cathepsin B): 11.4%; Memory restoration in STPA, in words [3]: restored cognitive function; also recorded: restored memory; inhibition at 1 µM (human cathepsin K): 13.5%
5 | O=C(NCc1ccc(F)cc1)C(=O)[C@@H](Cc1ccccc1)NC(=O)[C@H]1CCC(=O)N1Cc1ccccc1 [Compound 1g, (R)-1-benzyl-N-((R)-4-((4-fluorobenzyl)amino)-3,4-dioxo-1-phenylbutan-2-yl)-5-oxopyrrolidine-2-carboxamide] | – | – | – | – | 31.8% | Calpain-1 potency in words (human calpain-1): greatly reduced potency
6 | CC(C)CCNC(=O)[C@H](CC(C)C)NC(=O)[C@H]1O[C@@H]1C(=O)O [Compound E-64c] | 86.0% | 97.6% | 99.3% | 100% | – | –
7 | CCOC(=O)[C@H]1O[C@@H]1C(=O)N[C@@H](CC(C)C)C(=O)NCCC(C)C [Compound E-64d] | – | – | – | – | – | Memory restoration in STPA, in words [3]: restore memory
8 | CC(C)(F)C[C@H](N[C@@H](c1ccc(-c2ccc(S(C)(=O)=O)cc2)cc1)C(F)(F)F)C(=O)NC1(C#N)CC1 [odanacatib] | – | – | – | – | 7.1% | inhibition at 1 µM (papain): 14.7%; inhibition at 1 µM (human cathepsin B): 57.2%; inhibition at 1 µM (human cathepsin K): 99.8%
